The values that follow come from PubChem BioAssay AID651628 (The Scripps Research Institute Molecular Screening Center, 2012).

Unmarked numbers belong to inactive results. Active and inactive are the calls of the source.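 Rule for the calls: active = at least one off-target enzyme showing weaker fluorescent probe labeling in any proteome panel; inactive = no off-target enzyme affected in any panel.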

In the assay the test system is Membrane Proteome. Briefly: proteome-wide probe labelling blockade by competitive ABPP – cell lysate, gel-based fluorescence, soluble and membrane fractions, selectivity assay for PAD4 inhibitor project, late-stage follow-up (AID 651628). The following applies: MCF7 proteome, CA-Rh gel-based ABPP, anti-target count, at 50 µM, stronger effect = higher value. The method, boiled down:
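Test system: MCF7 cell proteome, soluble or membrane fraction / Amount: proteome protein concentration of 1 mg/ml / Schedule: compound 1 h, probe 1 h, 25 °C / Buffer or medium: DPBS / Detection: SDS-PAGE separation with in-gel fluorescence scanning of labelled bands / Also added: Chloroacetamide-rhodamine (CA-Rh) labelling probe, 10 µM / Doses: compound at 10 or 50 µM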
With `COC1=C(Br)C(=O)c2ncccc2C1=O`, the number of anti-targets is > 5 (active).

In the case of `O=C1C=C(Br)C(=O)c2ncccc21`, the number of anti-targets is > 5 (active). As to `COC(=O)c1nc(C(=O)OC)c(NC(C)=O)c(-c2ccccc2Br)c1C`, the number of anti-targets is 0. Then `NC1=CC(=O)c2cccnc2C1=O`, with 0; and `COC1=C(I)C(=O)c2nc(C#N)ccc2C1=O`, with > 5 (active); and `COC1=C(N)C(=O)c2nc(-c3nc(C(=O)O)c(C)c(-c4ccc(OC)c(OC)c4O)c3N)ccc2C1=O`, with 0. Then `COC1=CC(=O)c2nc(C#N)ccc2C1=O`, with > 5 (active).

Take `NC1=CC(=O)c2ccc(-c3cccc(C(=O)O)n3)nc2C1=O`: the number of anti-targets was 0. The figure for `COC1=C(Br)C(=O)c2nc(-c3ccccn3)ccc2C1=O` is > 5 (active). For `COC(=O)c1cccc(-c2ccc3c(n2)C(=O)C(Br)=CC3=O)n1`, the number of anti-targets was > 5 (active). Then `COC(=O)c1cccc(-c2ccc3c(n2)C(=O)C(N)=CC3=O)n1`, with 0; and `O=C1C(O)=C(O)C(=O)c2ncccc21`, with > 5 (active).

As to `COC1=C(N)C(=O)c2ncccc2C1=O`, the number of anti-targets is 0. Then `NC1=CC(=O)c2ccc(-c3ccccn3)nc2C1=O`, with 0.
